ChEMBL document CHEMBL3286393 (J Med Chem, 2014)
One block for each compound: values may come before it. Active and inactive are the calls of the source. The rule behind the calls is not given here.

Experiments:
[1] = target: T1, Polyunsaturated fatty acid 5-lipoxygenase (Homo sapiens) (UniProt P09917); test: Inhibition of 5-LO in human neutrophils using arachidonic acid as substrate assessed as residual activity preincubated at 10 uM for 15 mins measured after 10 mins by HPLC analysis relative to control
T1 sequence (whole entry): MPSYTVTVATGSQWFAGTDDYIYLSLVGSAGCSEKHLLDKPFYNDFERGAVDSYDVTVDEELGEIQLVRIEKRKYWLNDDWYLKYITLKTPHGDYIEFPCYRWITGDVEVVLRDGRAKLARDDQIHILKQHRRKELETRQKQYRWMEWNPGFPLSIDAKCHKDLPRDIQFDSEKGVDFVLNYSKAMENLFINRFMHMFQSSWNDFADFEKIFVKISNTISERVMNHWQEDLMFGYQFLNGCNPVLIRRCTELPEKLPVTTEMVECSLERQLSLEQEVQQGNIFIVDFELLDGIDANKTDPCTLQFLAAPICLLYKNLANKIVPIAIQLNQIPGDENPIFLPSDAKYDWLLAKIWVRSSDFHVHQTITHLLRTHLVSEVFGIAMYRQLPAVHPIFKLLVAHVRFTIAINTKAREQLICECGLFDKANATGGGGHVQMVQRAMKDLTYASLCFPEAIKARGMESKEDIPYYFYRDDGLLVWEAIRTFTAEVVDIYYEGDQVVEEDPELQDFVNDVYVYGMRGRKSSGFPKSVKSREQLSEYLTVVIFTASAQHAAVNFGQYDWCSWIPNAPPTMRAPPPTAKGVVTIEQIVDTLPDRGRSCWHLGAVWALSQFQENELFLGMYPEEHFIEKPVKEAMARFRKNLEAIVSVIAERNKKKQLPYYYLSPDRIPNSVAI
Procedure, shortened: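 Fresh human neutrophils, 1 × 10⁷/mL in PBS pH 7.4 with 1 mM CaCl2 and 1 mg/mL glucose, preincubated 15 min at 37 °C. Stimulated with 2.5 μM A23187 plus 20 μM arachidonic acid for 10 min at 37 °C; methanol stop. LTB4, its all-trans isomers and 5-H(P)ETE by HPLC.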

Monocyte = test: Inhibition of 11-HETE formation in LPS-stimulated human monocytes preincubated for 15 mins before arachidonic acid substrate addition measured after 30 mins by UPLC-MS/MS analysis; assay type: functional, cell-based
Procedure, shortened: (§1)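 Fresh human monocytes (adherence-isolated, >85% CD14+; 5 × 10⁶/well) primed with LPS 1 μg/mL for 24 h. Washed, 15 min preincubation, then 2.5 μM A23187 plus 20 μM arachidonic acid for 30 min. Eicosanoids extracted and measured by UPLC-MS/MS, normalized to PGB1 as relative intensities. Two to three independent experiments.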

Prostaglandin E synthase = target: T2, Prostaglandin E synthase (Homo sapiens, UniProt O14684); test: (§2) Inhibition of mPGES1-mediated PGE2 formation in LPS-stimulated human monocytes preincubated for 15 mins before arachidonic acid substrate addition measured after 30 mins by UPLC-MS/MS analysis; assay type: cell-based; procedure, shortened: as §1
T2 sequence (O14684 whole entry): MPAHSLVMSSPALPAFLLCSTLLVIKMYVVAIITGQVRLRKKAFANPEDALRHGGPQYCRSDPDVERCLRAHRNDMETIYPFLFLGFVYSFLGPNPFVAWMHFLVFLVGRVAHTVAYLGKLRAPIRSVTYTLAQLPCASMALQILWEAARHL

Mus musculus [2] = test: Antiinflammatory activity in zymosan-induced peritonitis CD1 mouse model assessed as suppression of MPO activity at 10 mg/kg, ip administered 30 mins before challenge measured 4 hrs post zymosan challenge relative to control; assay type: functional; details: route intraperitoneal
Procedure, shortened: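 In male CD-1 mice (n = 5−11 per group), dose was given ip in 2% DMSO/saline 30 min before ip zymosan (2 mg/mL, 0.5 mL). Lavage 4 h later. Pelleted exudate cells disrupted; supernatant mixed with 0.167 mg/mL o-dianisidine and 0.0005% H2O2 in PBS, read kinetically by absorbance. U/mL from human neutrophil MPO calibration; % inhibition vs vehicle.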

Mus musculus [3] = test: Antiinflammatory activity in zymosan-induced peritonitis CD1 mouse model assessed as suppression of neutrophil infiltration at 10 mg/kg, ip administered 30 mins before challenge measured 4 hrs post zymosan challenge relative to control; assay type: functional; details: route intraperitoneal
Procedure, shortened: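 Zymosan peritonitis in male CD-1 mice (n = 5−11): ip dose in 2% DMSO/saline 30 min before ip zymosan. Peritoneal lavage with 3 mL cold PBS at 4 h. Exudate cells counted by light microscopy in a Burker chamber after trypan blue staining; % inhibition vs vehicle.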

[4] = target: T3, Prostaglandin G/H synthase 1 (Ovis aries) (UniProt P05979); test: Inhibition of purified ovine COX-1 assessed as residual activity by measuring formation of 12-HHT from arachidonic acid preincubated at 10 uM for 5 mins before substrate addition measured after 5 mins by HPLC analysis relative to control; values are per cent of control
T3 sequence (whole entry): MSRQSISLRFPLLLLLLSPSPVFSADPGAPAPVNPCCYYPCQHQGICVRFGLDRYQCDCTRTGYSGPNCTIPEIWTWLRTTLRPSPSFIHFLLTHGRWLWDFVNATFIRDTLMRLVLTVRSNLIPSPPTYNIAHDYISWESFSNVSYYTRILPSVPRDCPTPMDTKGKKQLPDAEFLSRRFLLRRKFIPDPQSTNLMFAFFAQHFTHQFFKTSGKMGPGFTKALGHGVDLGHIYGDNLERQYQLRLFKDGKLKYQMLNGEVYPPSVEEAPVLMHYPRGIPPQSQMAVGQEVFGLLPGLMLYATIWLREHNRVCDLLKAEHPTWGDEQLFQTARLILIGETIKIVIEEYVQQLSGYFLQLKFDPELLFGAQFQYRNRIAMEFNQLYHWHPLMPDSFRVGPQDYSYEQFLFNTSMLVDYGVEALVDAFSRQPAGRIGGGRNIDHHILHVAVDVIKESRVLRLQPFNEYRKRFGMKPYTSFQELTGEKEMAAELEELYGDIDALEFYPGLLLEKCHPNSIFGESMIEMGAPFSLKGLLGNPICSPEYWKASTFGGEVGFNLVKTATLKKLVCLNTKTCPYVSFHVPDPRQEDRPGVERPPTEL

[5] = target: Prostaglandin G/H synthase 1 (Homo sapiens, UniProt P23219); test: Inhibition of COX1-mediated […] in human platelets assessed as residual activity by measuring formation of 12-HHT from arachidonic acid preincubated at 10 uM for 5 mins measured after 5 mins by RP-HPLC analysis relative to control; values are per cent of control
Prostaglandin G/H synthase 1, sequence (P23219 whole entry): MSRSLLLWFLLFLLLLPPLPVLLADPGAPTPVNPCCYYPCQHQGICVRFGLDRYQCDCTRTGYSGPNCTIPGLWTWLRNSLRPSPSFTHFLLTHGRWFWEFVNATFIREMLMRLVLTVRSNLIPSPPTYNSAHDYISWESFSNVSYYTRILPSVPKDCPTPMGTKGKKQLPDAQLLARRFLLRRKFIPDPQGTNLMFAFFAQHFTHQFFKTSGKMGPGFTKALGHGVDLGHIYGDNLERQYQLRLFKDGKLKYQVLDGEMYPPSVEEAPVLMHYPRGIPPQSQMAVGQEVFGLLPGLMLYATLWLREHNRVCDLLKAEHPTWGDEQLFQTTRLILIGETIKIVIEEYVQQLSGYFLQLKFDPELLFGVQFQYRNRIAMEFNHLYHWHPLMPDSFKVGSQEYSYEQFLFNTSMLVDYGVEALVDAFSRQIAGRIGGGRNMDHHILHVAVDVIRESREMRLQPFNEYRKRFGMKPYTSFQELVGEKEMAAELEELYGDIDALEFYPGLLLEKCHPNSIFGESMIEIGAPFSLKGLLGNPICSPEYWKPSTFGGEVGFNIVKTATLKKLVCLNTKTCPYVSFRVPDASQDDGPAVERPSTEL

[6] = target: T4, Prostaglandin E synthase (Homo sapiens) (UniProt O14684); test: as §2; assay type: cell-based; procedure, shortened: as §1
T4 sequence (whole entry): T2 sequence (O14684 whole entry)

SMILES: COc1cc(CCC(=O)CC(=O)CCc2ccc(O)c(OC)c2)ccc1O [TETRAHYDROCURCUMIN]
Activity [1]: 70.1%

SMILES: COc1cc(/C=C/c2cc(/C=C/c3cc(CC=C(C)C)c(O)c(OC)c3)[nH]n2)cc(CC=C(C)C)c1O
inhibition in vivo at 10 mg/kg (Mus musculus [2]): 39% | inhibition in vivo at 10 mg/kg (Mus musculus [3]): 75% | IC50 (Prostaglandin E synthase): > 10000 nM

SMILES: COc1cc(/C=C/C(=O)CC(=O)/C=C/c2cc(CC=C(C)C)c(O)c(OC)c2)cc(CC=C(C)C)c1O
residual activity [4]: 80.2% | Activity [1]: 74.3%

SMILES: COc1cc(/C=C/C(=O)/C=C/c2cc(CC=C(C)C)c(O)c(OC)c2)cc(CC=C(C)C)c1O
residual activity [4]: 78.7%

The next lines start with the values.

IC50 (Monocyte): 1200 nM | IC50 (Prostaglandin E synthase): 1200 nM
SMILES: COc1cc(/C=C/C(=O)CC(=O)/C=C/c2ccc(O)c(OC)c2)ccc1O [CURCUMIN]

residual activity [5]: 82.3% | inhibition [6]: Active
SMILES: COc1cc(/C=C/c2cc(/C=C/c3ccc(O)c(OC)c3)[nH]n2)ccc1O [CURCUMIN PYRAZOLE]

inhibition [6]: Active
SMILES: COc1cc(/C=C/c2cc(-c3ccc(O)c(OC)c3)[nH]n2)ccc1O
